Measurements collected from several papers.
Protocols differ between the studies behind these lines.
Read-out: cell growth or viability

| SMILES | cell line | technique | concentration | time | quantity | value |
| --- | --- | --- | --- | --- | --- | --- |
| Oc1ccc(Nc2nc(-c3ccc(Cl)cc3)cs2)cc1 | FF2441 | MTS | – | 72 h | IC50 | > 100 µM |
| COc1ccc(-c2cc(=O)c3c(OC)cc(OC)c(-c4c(OC)cc(OC)c5c(=O)cc(-c6ccc(OC)cc6)oc45)c3o2)cc1 | HS27 | MTT | – | 24 h | IC50 | > 200 µM |
| O=[N+]([O-])c1cccc(-c2nc3ccccc3[nH]2)c1 | MDA-MB-231 | MTT | – | 48 h | IC50 | > 100 µM |
| COc1cccc2c1C(=O)c1c(O)c3c(c(O)c1C2=O)C[C@@](O)(C(=O)CO)C[C@@H]3O[C@H]1C[C@H](N)[C@H](O)[C@H](C)O1 | MDA-MB-231 | MTT | 25 µM | 24 h | viability | 16.2% |
| COc1cc2c(cc1O)CCN(Cc1cccc(NS(C)(=O)=O)c1)C2 | MDA-MB-231 | WST-1 | – | 96 h | GI50 | > 100 µM |
| COc1cc(OC)c2c(=O)cc(-c3ccccc3)oc2c1 | HS27 | MTT | – | 24 h | IC50 | > 200 µM |
| CC#CC(=O)N1CC[C@@H](n2cc(-c3ccc(Oc4c(F)cccc4F)cc3)c3c(N)n[nH]c(=O)c32)C1 | OCI-Ly3 | ATP luminescence | – | 72 h | GI50 | 9.56 µM |
| COc1cc2c(cc1O)CCN(Cc1cccc(O)c1)C2 | MDA-MB-231 | WST-1 | – | 96 h | GI50 | > 100 µM |
| COc1cc(OC)c2c(=O)cc(-c3ccccc3)oc2c1-c1c(OC)cc(OC)c2c(=O)cc(-c3ccccc3)oc12 | HS27 | MTT | – | 24 h | IC50 | > 200 µM |
| O=C1CCCCC1=C1Sc2nc3ccc(S(=O)(=O)N4CCCC4)cc3nc2S1 | MDA-MB-231 | MTT | 50 µM | 24 h | viability | 14.9% |
| COc1ccc(CN2CCc3cc(OS(N)(=O)=O)c(OC)cc3C2)cc1OC | MDA-MB-231 | WST-1 | – | 96 h | GI50 | 3.15 µM |
| COc1cc(C)c(-c2c(C)cc(OC)c3c(=O)cc(-c4ccc(N(C)C)cc4)oc23)c2oc(-c3ccc(N(C)C)cc3)cc(=O)c12 | HS27 | MTT | – | 24 h | IC50 | 180 µM |
| Cc1ccc2nc(-c3ccccc3Cl)[nH]c2c1 | MDA-MB-231 | MTT | – | 48 h | IC50 | 64.9 µM |
| COc1cc2c(cc1O)CCN(Cc1cccc(OC(F)(F)F)c1)C2 | MDA-MB-231 | WST-1 | – | 96 h | GI50 | > 100 µM |
| C[C@]12CC[C@H](O)CC1=CC[C@@H]1[C@@H]2CC[C@]2(C)C(c3cccnc3)=CC[C@@H]12 | CWR22Rv1 | MTT | – | – | GI50 | 11.5 µM |
| COc1cc2c(cc1O)CCN(Cc1cc(OC)c(OC)cc1OC)C2 | MDA-MB-231 | WST-1 | – | 96 h | GI50 | 4.1 µM |
| COc1cc(C)cc2oc(-c3ccc(N(C)C)cc3)cc(=O)c12 | HS27 | MTT | – | 24 h | IC50 | 141 µM |
| N#CC(C(=O)Nc1cccc(C(F)(F)F)c1)=C1Sc2nc3ccc(S(=O)(=O)N4CCCC4)cc3nc2S1 | MDA-MB-231 | MTT | 50 µM | 24 h | viability | 18.4% |
| COc1cc2c(cc1OS(N)(=O)=O)CCN(Cc1cccc(OC(C)C)c1)C2 | MDA-MB-231 | WST-1 | – | 96 h | GI50 | 4.65 µM |
| CNC(=O)c1ccc(N2C(=S)N(c3ccc(C#N)c(C(F)(F)F)c3)C(=O)C2(C)C)cc1F | CWR22Rv1 | MTT | – | – | GI50 | 15.1 µM |
| CCOC(=O)C(C(C)=O)=C1Sc2nc3ccc(S(=O)(=O)N4CCCC4)cc3nc2S1 | MDA-MB-231 | MTT | 3.125 µM | 24 h | viability | 49.2% |
| COc1cc2c(cc1OS(N)(=O)=O)CCN(C(=O)c1cc(OC)c(OC)c(OC)c1)C2 | MDA-MB-231 | WST-1 | – | 96 h | GI50 | 1.72 µM |
| COc1cc(OC)c2c(=O)cc(-c3ccc(Br)cc3)oc2c1 | HS27 | MTT | – | 24 h | IC50 | > 200 µM |
